# From article PMC9306447 (Clinical Cancer Research, 2022)
# “And” between values parts separate entries of the source, which are not always exact repeats. Equal values may be shown once. Read-outs that look alike come from different tables or passages of the source.
# Legend:
# [1] = Clinical safety, adverse events graded by CTCAE; type: in vivo, human; settings: 10 patients
# [2] = tested on: ALK(+) NSCLC brain metastases; settings: ASCEND-1, cited from earlier work
# [3] = Ceritinib concentrations in brain tumor and CSF and extent of CNS penetration; type: in vivo, human; settings: for Total drug tumor conc. EN / Unbound drug tumor conc. EN: enhancing tumor; for Total drug tumor conc. NE / Unbound drug tumor conc. NE: nonenhancing tumor
# [4] = tested on: FAK; settings: read-out: biochemical IC50; cited from earlier work
# [5] = Steady-state plasma PK of total and unbound ceritinib; type: in vivo, human; settings: for Css,max / Tss,max: plasma
# [6] = daily dose; cited from earlier work
# [7] = tested on: human plasma proteins; test: Fraction unbound in plasma by equilibrium dialysis; type: in vitro ADME; settings: patient plasma; median and range
# Procedure, shortened: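 Patient plasma came from subjects dosed orally with the test compound for 10 days (750 mg/day fasted or 450 mg/day fed). Blood was sampled on day 9 and intraoperatively, centrifuged at 4°C, 1,500 g for 10 min, and the plasma stored at −80°C. Fraction unbound was measured by equilibrium dialysis; unbound concentration is total concentration (LC-MS/MS) times fraction unbound.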
# [8] = Fraction unbound in brain tumor tissue by equilibrium dialysis; type: in vitro ADME, human; settings: for Fraction unbound EN: enhancing tumor tissue; for Fraction unbound NE: nonenhancing tumor tissue
# Procedure, shortened: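 Patients with brain metastasis or recurrent glioblastoma took the test compound orally for 10 days: 750 mg/day fasted or 450 mg/day with food. Tumor was resected 2 to 4, 6 to 8 or 23 to 25 h after the 10th dose. Regions were gadolinium-enhancing or, for glioblastoma, also nonenhancing, defined by preoperative MRI and intraoperative neuronavigation. Fraction unbound was measured by equilibrium dialysis, with total drug by LC-MS/MS.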
# [9] = tested on: IGF1R; settings: read-out: biochemical IC50; cited from earlier work
# [10] = tested on: ALK(+) NSCLC with brain metastases; settings: across all four arms of ASCEND-7; cited from earlier work
# [11] = mean of patients, all time points
# [12] = median of patients, all time points
# [13] = individual patients 7, 9, 13, 6–8 h after 10th dose, 450 mg/day
# [14] = individual patients 8, 14, 23–25 h after 10th dose, 450 mg/day
# [15] = individual patients 5, 11, 2–4 h after 10th dose, 450 mg/day
# [16] = total ceritinib, arithmetic mean of 10 patients (750 or 450 mg/day)
# [17] = total ceritinib, geometric mean of 10 patients (750 or 450 mg/day)
# [18] = unbound ceritinib, arithmetic mean of 10 patients (750 or 450 mg/day)
# [19] = unbound ceritinib, geometric mean of 10 patients (750 or 450 mg/day)
# [20] = individual patients 7, 9, 13 (resection 6–8 h)
# [21] = individual patients 8, 14 (resection 23–25 h)
# [22] = median (range given) of patients
structure (smiles),measurement,setting,value
"Cc1cc(Nc2ncc(Cl)c(Nc3ccccc3S(=O)(=O)C(C)C)n2)c(OC(C)C)cc1C1CCNCC1 [ceritinib, 5-chloro-N2-(2-isopropoxy-5-methyl-4-(piperidin-4-yl)phenyl)-N4-(2-(isopropylsufonyl)phenyl)pyrimidine-2,4-diamine]",tolerability of presurgical ceritinib,[1]; 10-day presurgical course,well tolerated
same,severity of toxicities at least possibly related to ceritinib,[1]; CTCAE 4.0,minor (CTCAE 4.0 grades 1 and 2)
same,intracranial disease control rate,[2]; ALKi-naïve patients (15/19),78.9%
same,intracranial disease control rate,[2]; ALKi-pretreated patients (49/75),65.3%
same,CSF concentration,"[3]; individual patient 14, 23–25 h after 10th dose, 450 mg/day",0.015 µM
same,CSF concentration,"[3]; individual patients 7, 13, 6–8 h after 10th dose, 450 mg/day",0.003 µM and 0.015 µM
same,CSF concentration,[3]; [11],0.022 µM
same,CSF concentration,[3]; [12],0.012 µM
same,Total drug tumor conc. EN,[3]; [13],17.770 nmol/mg and 28.484 nmol/mg and 58.893 nmol/mg
same,Unbound drug tumor conc. EN,[3]; [13],0.001 nmol/mg and 0.043 nmol/mg and 0.018 nmol/mg
same,Total drug tumor conc. EN,[3]; [14],18.340 nmol/mg and 43.715 nmol/mg
same,Unbound drug tumor conc. EN,[3]; [14],0.055 nmol/mg and 0.063 nmol/mg
same,Total drug tumor conc. EN,[3]; [11],46.954 nmol/mg
same,Unbound drug tumor conc. EN,[3]; [11],0.117 nmol/mg
same,Total drug tumor conc. EN,[3]; [12],36.100 nmol/mg
same,Unbound drug tumor conc. EN,[3]; [12],0.048 nmol/mg
same,unbound concentration in enhancing tumor,[3]; median,48 nM
same,unbound concentration in nonenhancing tumor,[3]; median,6 nM
same,Total drug tumor conc. NE,[3]; [15],36.351 nmol/mg and 1.259 nmol/mg
same,Unbound drug tumor conc. NE,[3]; [15],0.017 nmol/mg and BLQ
same,Total drug tumor conc. NE,[3]; [11],9.674 nmol/mg
same,Unbound drug tumor conc. NE,[3]; [11],0.008 nmol/mg
same,Total drug tumor conc. NE,[3]; [12],2.771 nmol/mg
same,Unbound drug tumor conc. NE,[3]; [12],0.006 nmol/mg
same,IC50,[4],30 nM
same,"Css,max",[5]; [16],1279 nM
same,"Tss,max",[5]; [16],6.1 h
same,"Css,max",[5]; [17],1230 nM
same,"Tss,max",[5]; [17],5.9 h
same,CL/F,[5]; [16],42.5 L/h
same,fluctuation between steady-state peak and trough plasma concentrations,"[5]; total ceritinib, geometric mean",1.4 fold
same,CL/F,"[5]; total ceritinib, individual patients 1-3 (brain metastases), 750 mg/day fasted",29.8 L/h and 66.9 L/h and 54.6 L/h
same,CL/F,"[5]; total ceritinib, individual patients 5-14 (glioblastoma), 450 mg/day with food",35.9 L/h and 39.8 L/h and 34.1 L/h and 34.7 L/h and 40.8 L/h and 37.8 L/h and 50.1 L/h
same,"Css,max",[5]; [18],19 nM
same,"Tss,max",[5]; [18],9.3 h
same,"Css,max",[5]; [19],15 nM
same,"Tss,max",[5]; [19],7.0 h
same,maximally tolerated dose (MTD),[6],750 mg
same,fraction unbound in human plasma,[7],1.4% and 0.6%–2.6%
same,Fraction unbound EN,"[8]; individual patients 1, 2, 3, 5, 11 (resection 2–4 h)",1.618% and 0.039% and 0.047% and 0.056%
same,Fraction unbound EN,[8]; [20],0.006% and 0.153% and 0.030%
same,Fraction unbound EN,[8]; [21],0.298% and 0.144%
same,Fraction unbound EN,[8]; [22],0.006%–1.6% and 0.051%
same,Fraction unbound NE,"[8]; individual patients 5, 11 (resection 2–4 h)",0.045% and 0.006%
same,Fraction unbound NE,[8]; [20],0.006% and 0.163% and 0.030%
same,Fraction unbound NE,[8]; [21],0.090% and 0.213%
same,Fraction unbound NE,[8]; [22],0.045% and 0.006%–0.21%
same,fraction unbound in the tumor relative to the median value,"[8]; patient 1, breast cancer brain metastasis",approximately 30 fold
same,IC50,[9],8 nM
same,"disease control rate (DCR), intracranial",[10],High disease control rate
